From publication PMC9200148 (The Journal of Infectious Diseases, 2020)
Several values for one entry are separate records, joined by “and”; a condition that tells them apart may be missing. Equal entries are not always repeated.

Experiments:
RSV-A Memphis 37b [1] = assay: RSV challenge study: symptom score and mucous weight; format: in vivo, human; details: for AUC of mucous weight from baseline through day 12 / AUC of symptom score from baseline through day 12: LS mean (SD)
Summary of the method: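 Volunteers with low serum neutralizing titres were challenged with RSV-A Memphis 37b. Dosing with 5 mg or placebo by nebulizer every 12 h for 5 days began about 12 h after RT-qPCR detection or on the morning of day 6, whichever came first. Symptoms were self-recorded in diaries three times daily, and mucus was weighed daily from used facial tissues. AUCs were computed and group means compared by t test in the ITT-I population.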

[2] = RSV challenge study: safety; format: in vivo, human
Summary of the method: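 This was a randomized, single-blind, placebo-controlled study in healthy adults inoculated intranasally on day 0 and held in quarantine for 15 days. They received 5 mg or placebo by nebulizer and facemask every 12 h for 5 days. The ITT population comprised those inoculated who received at least one dose. Adverse events (counted as subjects reporting them), laboratory values, vital signs, ECG and spirometry were recorded through day 28 (±3 days).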

[3] = Plasma pharmacokinetics after repeated nebulized dosing; format: in vivo, human
Summary of the method: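 Healthy adults aged 18–55 received 5 mg nebulized by facemask every 12 h for 5 days (10 doses), with the first dose either in the morning (schedule A) or the evening (schedule B). Serial plasma samples were assayed by LC–MS/MS after liquid–liquid extraction, using a D4-labelled internal standard (LLOQ 0.1 ng/mL; range 0.1–100 ng/mL). Tmax was timed from the end of inhalation, and values are geometric means of both schedules.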

RSV-A Memphis 37b [4] = assay: RSV challenge study: viral load in nasal wash by RT-qPCR; format: in vivo, human; details: for AUC VL from baseline through day 12 / Reduction in AUC VL vs placebo: 5 mg BID nebulized; for AUC VL from baseline through day 12 / Peak VL / Time to nondetectability (or <1 log) of RSV RNA / VL at 2.5 d (peak at placebo) after first dose / VL slope: baseline to 24 h after first dose / VL slope: baseline to 48 h after first dose: LS mean (SD)
Summary of the method: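 Nasal washes collected twice daily were assayed for RSV RNA by RT-qPCR (Simplexa) and expressed as log10 PFUe/mL. ITT-I was defined as PCR-positive just before dosing, or positive on at least two later occasions. Nebulized 5 mg or placebo was given every 12 h for 5 days, starting about 12 h after detection or on day 6. Viral load AUC, peak and time to nondetectability were analysed by a mixed-effects model and t test.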

RSV = details: cited from earlier work

## Cc1cnc(N2CC3(CCOCC3)C2)c(C(=O)Nc2ccc(C(=O)N3CCc4cc(C(=O)Nc5c(C)cccc5F)sc4-c4ccccc43)cc2)c1 [PC786, N-(2-fluoro-6-methylphenyl)-6-(4-(5-methyl-2-(7-oxa-2-azaspiro [3.5]nonan-2-yl)nicotinamido)benzoyl)-5,6-dihydro-4H-benzo[b]thieno[2,3-d]azepine-2-carboxamide]
RSV-A Memphis 37b [1]; ITT-I
  AUC of mucous weight from baseline through day 12: 11.8 (22.99) g × No. of days
  AUC of symptom score from baseline through day 12: 192.3 (244.97) score × h
RSV-A Memphis 37b [1]; ITT-I, P = .1095
  Mean AUC of mucous weight lower than placebo: 38%
RSV-A Memphis 37b [1]; ITT-I, not statistically significant
  AUC of total symptom score lower than placebo: 29%
RSV-A Memphis 37b [1]; ITT-IS
  AUC of mucous weight from baseline through day 12: 12.7 (24.69) g × No. of days
  AUC of symptom score from baseline through day 12: 221.2 (252.05) score × h
RSV-A Memphis 37b [1]; ITT-IS, P = .0126
  Reduction of mean AUC of mucous weight vs placebo: 46%
[2]; ITT (n = 28), 5 mg BID
  Conjunctivitis attributed to study drug, subjects: 0 No. (%)
  FEV1 decreased attributed to study drug, subjects: 0 No. (%)
  Headache attributed to study drug, events: 1 No. of Events
  Headache attributed to study drug, subjects: 1 (3.6) No. (%)
  No. of subjects with AEs attributed to study drug: 1 (3.6) No. (%)
  Photophobia attributed to study drug, subjects: 0 No. (%)
[2]; ITT (n = 28), 5 mg BID, first dose to day 28
  No. of subjects with AEs (TEAEs): 12 No. (%) and 12 (42.9) No. (%)
[2]; nebulized 5 mg BID for 5 days
  Serious adverse events, deaths, other significant AEs: no serious adverse events
[2]; nebulized 5 mg BID for 5 days, healthy subjects inoculated with RSV
  Tolerability: well tolerated
[3]; 5 mg BID
  Time at which steady state was reached: ≤ 4 days
[3]; human, inhaled, 5 mg
  AUC: 11.7 ng·h/mL
[3]; human, inhaled, 5 mg, Mean plasma Cmax, 5 mg BID nebulized
  Cmax: 1.5 ng/mL
[3]; human, inhaled, 5 mg, t½, apparent terminal half-life, geometric mean (CV%)
  half-life: 12.1 h
[3]; repeated 5 mg BID, median (range), after end of inhalation
  Tmax: 0.542 (0.383–2.08) h
RSV-A Memphis 37b [4]; ITT-I (n = 22)
  AUC VL from baseline through day 12: 274.1 log10 PFUe/mL × h and 274.1 (234.42) log10 PFUe/mL × h
RSV-A Memphis 37b [4]; ITT-I
  Reduction in AUC VL vs placebo: 32.57%
  Peak VL: 3.4 (1.76) log10 PFUe/mL
  Time to nondetectability (or <1 log) of RSV RNA: 4.6 (3.75) d
  VL at 2.5 d (peak at placebo) after first dose: 2.0 (1.82) log10 PFUe/mL
  VL slope: baseline to 24 h after first dose: 0.8 (1.89) log10 PFUe/mL/24 h
  VL slope: baseline to 48 h after first dose: 0.6 (1.52) log10 PFUe/mL/48 h
RSV-A Memphis 37b [4]; ITT-IS (n = 19, post hoc)
  AUC VL from baseline through day 12: 325.8 (199.19) log10 PFUe/mL × h
RSV-A Memphis 37b [4]; ITT-IS
  Reduction in AUC VL vs placebo: 34% and 34.25%
  Peak VL: 3.7 (1.30) log10 PFUe/mL
  Time to nondetectability (or <1 log) of RSV RNA: 4.9 (4.13) d
  VL at 2.5 d (peak at placebo) after first dose: 2.3 (1.66) log10 PFUe/mL
  VL slope: baseline to 24 h after first dose: 0.7 (1.50) log10 PFUe/mL/24 h
  VL slope: baseline to 48 h after first dose: 0.6 (1.45) log10 PFUe/mL/48 h

## CS(=O)(=O)CCCn1c(Cn2c(=O)n(CC(F)(F)F)c3ccncc32)cc2cc(Cl)ccc21 [JNJ-53718678]
RSV
  AUC reduction of viral load in RSV challenge study: 41%–53%
